Active and inactive are the calls of the source. The rule behind the calls is not given here.
Assays:
[1] = target: Sodium- and chloride-dependent betaine transporter (Homo sapiens, UniProt P48065, S345A); test: Inhibition of human BGT1 S345A mutant expressed in tsA201 cells assessed as reduction in [3H]GABA uptake after 3 mins by scintillation counting method; format: cell-based
Summary of the method: (§1)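 Site-directed mutant transporters transiently transfected (PolyFect) into tsA201 cells, plated and used about 24 h later. Cells were washed with HBSS containing 20 mM HEPES, 1 mM CaCl2 and 1 mM MgCl2, pH 7.4. IC50 was taken from variable-slope sigmoidal fits. Triplicates, at least three independent experiments.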

[2] = target: Sodium- and chloride-dependent betaine transporter (Homo sapiens, UniProt P48065, S381A); test: Inhibition of human BGT1 S381A mutant expressed in tsA201 cells assessed as reduction in [3H]GABA uptake after 3 mins by scintillation counting method; format: cell-based; summary of the method: as §1
[3] = target: Alpha-2C adrenergic receptor (Homo sapiens) (UniProt P18825); test: Displacement of [3H]rauwolscine from human alpha-2C adrenergic receptor expressed in MDCK cell membranes at 10 uM after 90 mins by scintillation counting method
[4] = target: Sodium- and chloride-dependent betaine transporter (Homo sapiens, UniProt P48065, A328G); test: Inhibition of human BGT1 A328G mutant expressed in tsA201 cells assessed as reduction in [3H]GABA uptake after 3 mins by scintillation counting method; format: cell-based; summary of the method: as §1
[5] = target: Sodium- and chloride-dependent betaine transporter (Homo sapiens, UniProt P48065, I340V); test: Inhibition of human BGT1 I340V mutant expressed in tsA201 cells assessed as reduction in [3H]GABA uptake after 3 mins by scintillation counting method; format: cell-based; summary of the method: as §1
[6] = target: Sodium- and chloride-dependent betaine transporter (Homo sapiens, UniProt P48065, V337I); test: Inhibition of human BGT1 V337I mutant expressed in tsA201 cells assessed as reduction in [3H]GABA uptake after 3 mins by scintillation counting method; format: cell-based; summary of the method: as §1
[7] = target: Sodium- and chloride-dependent betaine transporter (Homo sapiens, UniProt P48065, C382T); test: Inhibition of human BGT1 C382T mutant expressed in tsA201 cells assessed as reduction in [3H]GABA uptake after 3 mins by scintillation counting method; format: cell-based; summary of the method: as §1
[8] = target: Sodium- and chloride-dependent betaine transporter (Homo sapiens, UniProt P48065); test: Inhibition of human BGT1/human GAT3 chimera C expresses in tsA201 cells assessed as reduction in [3H]GABA uptake after 3 mins by scintillation counting method; format: cell-based
Summary of the method: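 BGT1/GAT3 chimeric constructs transiently expressed in tsA201 cells. After about 24 h, cells were washed in HEPES-buffered HBSS (1 mM CaCl2, 1 mM MgCl2, pH 7.4). IC50 came from variable-slope sigmoidal regression. Triplicates, at least two independent experiments.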

[9] = target: Sodium- and chloride-dependent betaine transporter (Homo sapiens, UniProt P48065, F367Y); test: Inhibition of human BGT1 F367Y mutant expressed in tsA201 cells assessed as reduction in [3H]GABA uptake after 3 mins by scintillation counting method; format: cell-based; summary of the method: as §1
Sodium- and chloride-dependent betaine transporter (Homo sapiens, UniProt P48065, F367Y), sequence (P48065 whole entry F367Y): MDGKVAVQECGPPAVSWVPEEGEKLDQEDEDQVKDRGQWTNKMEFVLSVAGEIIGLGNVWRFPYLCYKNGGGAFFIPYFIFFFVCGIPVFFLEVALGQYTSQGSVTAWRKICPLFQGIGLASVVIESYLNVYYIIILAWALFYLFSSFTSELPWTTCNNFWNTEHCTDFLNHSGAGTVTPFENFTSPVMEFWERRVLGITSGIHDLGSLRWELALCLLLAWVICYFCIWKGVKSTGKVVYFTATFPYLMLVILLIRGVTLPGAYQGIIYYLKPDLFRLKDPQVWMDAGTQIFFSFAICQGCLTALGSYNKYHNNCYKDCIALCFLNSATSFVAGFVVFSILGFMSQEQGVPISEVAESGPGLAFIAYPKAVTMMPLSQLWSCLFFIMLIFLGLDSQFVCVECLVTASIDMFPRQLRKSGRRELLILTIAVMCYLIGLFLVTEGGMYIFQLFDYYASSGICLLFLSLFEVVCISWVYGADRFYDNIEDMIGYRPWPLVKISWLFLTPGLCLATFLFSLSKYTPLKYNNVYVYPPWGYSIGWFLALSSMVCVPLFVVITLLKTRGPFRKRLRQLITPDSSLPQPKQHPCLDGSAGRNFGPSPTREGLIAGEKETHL

Sodium- and chloride-dependent betaine transporter (Homo sapiens, UniProt P48065, V337I), sequence (P48065 whole entry V337I): as the sequence (P48065 whole entry F367Y) above, with V337I, Y367F counted along it
Sodium- and chloride-dependent betaine transporter (Homo sapiens, UniProt P48065, I340V), sequence (P48065 whole entry I340V): as the sequence (P48065 whole entry F367Y) above, with I340V, Y367F counted along it
Sodium- and chloride-dependent betaine transporter (Homo sapiens, UniProt P48065), sequence (P48065 whole entry, looked up): as the sequence (P48065 whole entry F367Y) above, with Y367F counted along it
Sodium- and chloride-dependent betaine transporter (Homo sapiens, UniProt P48065, S345A), sequence (P48065 whole entry S345A): as the sequence (P48065 whole entry F367Y) above, with S345A, Y367F counted along it
Sodium- and chloride-dependent betaine transporter (Homo sapiens, UniProt P48065, A328G), sequence (P48065 whole entry A328G): as the sequence (P48065 whole entry F367Y) above, with A328G, Y367F counted along it
Sodium- and chloride-dependent betaine transporter (Homo sapiens, UniProt P48065, C382T), sequence (P48065 whole entry C382T): as the sequence (P48065 whole entry F367Y) above, with Y367F, C382T counted along it
Sodium- and chloride-dependent betaine transporter (Homo sapiens, UniProt P48065, S381A), sequence (P48065 whole entry S381A): as the sequence (P48065 whole entry F367Y) above, with Y367F, S381A counted along it
Alpha-2C adrenergic receptor (Homo sapiens), sequence (P18825 whole entry): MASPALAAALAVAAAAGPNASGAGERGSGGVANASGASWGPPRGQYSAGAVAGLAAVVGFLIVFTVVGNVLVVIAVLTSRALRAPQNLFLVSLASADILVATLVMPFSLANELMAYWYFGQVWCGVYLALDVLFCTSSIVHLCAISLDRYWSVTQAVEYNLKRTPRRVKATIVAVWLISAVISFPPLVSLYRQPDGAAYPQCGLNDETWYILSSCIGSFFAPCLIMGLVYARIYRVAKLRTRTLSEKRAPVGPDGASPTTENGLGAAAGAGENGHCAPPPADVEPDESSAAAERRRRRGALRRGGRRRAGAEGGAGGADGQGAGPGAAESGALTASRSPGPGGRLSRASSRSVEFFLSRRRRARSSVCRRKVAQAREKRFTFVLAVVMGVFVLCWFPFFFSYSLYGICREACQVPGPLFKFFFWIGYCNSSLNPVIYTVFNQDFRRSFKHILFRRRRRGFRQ

IC50 [1]: 21 µM
IC50 [2]: 13 µM
inhibition [3]: Active
IC50 [4]: 7 µM
IC50 ([5]; read-out: IC50): 8 µM
IC50 ([5]; read-out: pIC50 (converted)): 5.89 µM
IC50 ([6]; read-out: IC50): 6 µM
IC50 ([6]; read-out: pIC50 (converted)): 4.9 µM
IC50 [7]: 15 µM
IC50 [8]: 58 µM
pIC50 [8]: 4.6
IC50 ([9]; read-out: IC50): 5 µM
IC50 ([9]; read-out: pIC50 (converted)): 6.03 µM
SMILES: O=C(NC1CCN(Cc2ccccc2)CC1)c1ccc(Cl)cc1Cl
